An excerpt weighted towards active compounds, which were near 5.7% of everything screened.
Calb FLC: affects C. albicans growth with fluconazole. growth inhibition, % (concentration not given with the values). 300,000 tested, 0.57% active. C. albicans CaCi-2 (fluconazole-resistant clinical isolate) + fluconazole, Alamar Blue growth, 48 h;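 active means growth inhibition above about 58% in most replicates, limit read from the data, passing the limit was not always enough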;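 further: all wells also contain fluconazole at 8 µg/ml as a sub-toxic cotreatment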
SKKanGAS inh: inhibitors of SKKanGAS S. pyogenes growth in kanamycin (SK-promoter or general growth effect) | BacTiter-Glo, 6 h | inhibition, % at 7.5 µM | 300,000 tested, 1.3% active | AID 1662;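 active means mean replicate score, as percent of positive control median, at least 50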;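 further: strain carries kanamycin resistance gene driven by streptokinase promoter and grows in 40 µg/ml kanamycin; loss of luminescence reflects streptokinase promoter inhibition or plain growth inhibition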
Mdm2 MdmX PPI: disrupts the human Mdm2-MdmX interaction | SaOS-2 split-luciferase Mdm2/MdmX complementation, luminescence | O15151+Q00987 | 330,000 tested, 3% active | inhibition, % at 8 µM;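 active means inhibition of at least 50% at 8 µM in the primary screen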
Target sequence (O15151 whole entry, looked up): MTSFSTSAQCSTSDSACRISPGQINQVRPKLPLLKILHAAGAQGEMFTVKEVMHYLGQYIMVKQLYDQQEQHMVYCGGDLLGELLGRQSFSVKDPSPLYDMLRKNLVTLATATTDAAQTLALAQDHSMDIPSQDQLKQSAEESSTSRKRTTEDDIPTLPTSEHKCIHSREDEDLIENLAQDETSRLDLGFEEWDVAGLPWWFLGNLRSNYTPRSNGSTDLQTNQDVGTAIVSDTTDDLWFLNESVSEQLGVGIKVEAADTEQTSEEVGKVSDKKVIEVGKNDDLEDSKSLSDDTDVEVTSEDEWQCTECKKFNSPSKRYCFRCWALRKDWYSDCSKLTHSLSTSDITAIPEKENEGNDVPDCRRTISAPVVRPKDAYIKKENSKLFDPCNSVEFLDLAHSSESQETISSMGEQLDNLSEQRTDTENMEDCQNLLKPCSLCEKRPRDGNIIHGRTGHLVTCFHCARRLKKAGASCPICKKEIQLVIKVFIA
Target sequence (Q00987 whole entry, looked up): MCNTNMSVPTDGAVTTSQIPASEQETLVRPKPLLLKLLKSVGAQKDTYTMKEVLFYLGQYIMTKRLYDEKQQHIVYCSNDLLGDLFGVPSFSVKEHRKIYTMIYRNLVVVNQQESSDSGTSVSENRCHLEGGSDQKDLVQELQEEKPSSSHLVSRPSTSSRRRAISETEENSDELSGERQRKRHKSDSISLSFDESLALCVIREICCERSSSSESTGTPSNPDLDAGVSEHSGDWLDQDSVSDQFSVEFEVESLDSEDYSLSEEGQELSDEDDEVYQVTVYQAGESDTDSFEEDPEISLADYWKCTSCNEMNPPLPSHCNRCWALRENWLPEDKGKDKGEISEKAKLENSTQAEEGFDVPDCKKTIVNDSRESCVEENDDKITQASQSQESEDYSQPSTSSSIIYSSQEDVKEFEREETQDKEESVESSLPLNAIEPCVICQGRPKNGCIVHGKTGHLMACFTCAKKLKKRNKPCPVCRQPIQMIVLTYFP
T cruzi repl: T. cruzi replication inhibition; T. cruzi beta-gal in NIH3T3, luminescence, 90 h; inhibition, % (concentration not given with the values); 300,000 tested, 1.4% active; AID 1885;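 active means mean inhibition across valid replicates above about 55%, limit read from the data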;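 further: signal also drops with host cell toxicity which is not excluded here; higher percent means less beta-gal luminescence so fewer parasites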
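Read-out: Parasite load inhibition, % | Test system: Mouse NIH/3T3 fibroblasts infected with β-gal-expressing T. cruzi Tulahuen C4 | Amount: 5,000 cells/well | Medium: DMEM, 2% fetal bovine serum | Signal: GalScreen β-gal luminescence, detergent lysis, 60 min | Timing: 3 h attach, ≥90 h co-culture | Also added: Tulahuen C4 trypomastigotes, 5000/well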
CSC inhib: cancer stem cell inhibition; cancer stem cell-like cells viability, luminescence; inhibition, % at 7.5 µM; 300,000 tested, 1.1% active; AID 2717; in the data active means inhibition above about 75%; tested in HMLE shEcad cells
Beta cell apopt: blocks beta cell apoptosis; INS-1E cytokine-induced death, ATP luminescence, 48 h; percent of positive-control rescue, neutral wells zero; protection from apoptosis, % (test concentration not listed); 300,000 tested, 0.8% active; AID 435005;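 active means Every replicate reaches about 75%, or at least half do and their mean reaches it too, limit read from the data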;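 further: higher means more ATP so stronger rescue from cytokine killing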
Mdm2 MdmX conf: confirmation of human Mdm2/MdmX interaction inhibitors; inhibition, % at 8 µM; shares compounds with Mdm2 MdmX PPI; 10,000 tested, 55% active; Mdm2-MdmX binding, luminescent assay; AID 489028; in the data active means inhibition above about 40%
Full FLuc ctr: inhibits full-length luciferase, flagging false Mdm2/MdmX hits; shares compounds with Mdm2 MdmX PPI; SaOS-2 full-length luciferase counterscreen, luminescence; inhibition, % at 8 µM; 6,200 tested, 77% active;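 active means mean inhibition at 8 µM reaching about 37%, which flags the compound as non-specific, limit read from the data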;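 further: p53-null SaOS-2 cells with luciferase driven by a doxycycline-inducible promoter; compound on cells about two nights before reading with doxycycline added after day one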
Large screens that a line does not name were inactive (follow-up assays come after a bar, where shown).

CCOC(=O)CNC(=O)CSc1nnc(NC(=O)c2ccc(C)cc2)s1	Mdm2 MdmX PPI 54 | Mdm2 MdmX conf 41 | Full FLuc ctr 68
Clc1ccccc1CNc1ncnc2nc[nH]c12	none
COc1cc(C(=O)OCc2cc(=O)oc3c(C)c(C)ccc23)ccc1OC(F)F	Mdm2 MdmX PPI 60.4 (no result: CSC inhib) | Mdm2 MdmX conf inactive
CCc1ccc(-c2nc(CN3CCC(C(=O)NCc4ccc(F)cc4)CC3)c(C)o2)cc1	Mdm2 MdmX PPI 58 | Mdm2 MdmX conf 42 | Full FLuc ctr 67
Cc1cccc(Nc2ncnc3ccc(Br)cc23)c1	Mdm2 MdmX PPI 76 | Mdm2 MdmX conf 59 | Full FLuc ctr inactive
CCCC12C(=O)C(C)(C(c3ccccc3)=C1c1ccccc1)C1C(=O)N(c3ccc(C)cc3)C(=O)C12 (stereo not given)	Mdm2 MdmX PPI 80, Beta cell apopt 105 | Mdm2 MdmX conf 80 | Full FLuc ctr 69
COc1ccc(C2c3ccc(O)cc3Oc3ncn(CCN4CCOCC4)c(=N)c32)cc1OC (stereo not given)	none
Cc1cc(OCC(=O)Nc2nccs2)c2c(C)cc(=O)oc2c1	Mdm2 MdmX PPI 90 | Mdm2 MdmX conf inactive
Cc1cccc(N2CCN(S(=O)(=O)c3ccc4c(c3)n(C)c(=O)c(=O)n4C)CC2C)c1 (stereo not given)	Mdm2 MdmX PPI 68 | Mdm2 MdmX conf inactive
c1ccc(-c2nnc(-c3ccccc3)nn2)cc1	none
CCN(CC)S(=O)(=O)c1cc(OC)ccc1N=Nc1ccc(O)c2ncccc12	Calb FLC 85.7, SKKanGAS inh 67.8, Mdm2 MdmX PPI 74.1, CSC inhib 93.6, Beta cell apopt 94.4 | Mdm2 MdmX conf 73.4 | Full FLuc ctr inactive
COCCCN=C1NN=C(c2cc(C)n(Cc3ccccc3Cl)c2C)CS1	Mdm2 MdmX PPI 78.7 | Mdm2 MdmX conf 76.5 | Full FLuc ctr 79.8
CCOc1ccc(NC(=S)N=Nc2c(O)[nH]c3ccccc23)cc1	SKKanGAS inh 101.0, Mdm2 MdmX PPI 64.2 | Mdm2 MdmX conf inactive
NC(=O)[C@H]1CC2(CC(c3cccc(NC(=O)COc4ccc(Cl)cc4)c3)=NO2)CN1C(=O)C(c1ccccc1)c1ccccc1 (stereo not given in full)	Mdm2 MdmX PPI 60 | Mdm2 MdmX conf inactive
CCC(C)(C)C1CCC2(CC1)NC(=O)N(CC(=O)NC(C)CCc1ccccc1)C2=O (stereo not given)	none (no result: Calb FLC, SKKanGAS inh, T cruzi repl, CSC inhib, Beta cell apopt)
Cc1cc(NC(=O)CSc2nc(C(C)C)nc3ccccc23)no1	none
COc1ccc(CN(C2CC2)S(=O)(=O)c2ccccc2Br)cc1	Mdm2 MdmX PPI 50.7 (no result: Calb FLC, SKKanGAS inh, T cruzi repl, CSC inhib, Beta cell apopt) | Mdm2 MdmX conf inactive
C=CCSc1nc(C)cc(C(=O)OCC)c1C#N	none (no result: CSC inhib, Beta cell apopt)
Oc1[nH]c2ccccc2c1N=NC(=S)N1CCOCC1	SKKanGAS inh 77.4, Mdm2 MdmX PPI 97.3, T cruzi repl 56.5, Beta cell apopt 82.8 | Mdm2 MdmX conf 87.5 | Full FLuc ctr inactive
COc1ccc(-c2ccc3oc(-c4ccc(OC)cc4)c(C#CCO)c3c2)cc1	SKKanGAS inh inconclusive, Mdm2 MdmX PPI 87.9 | Mdm2 MdmX conf 72.6 | Full FLuc ctr inactive
CC1CCC(C(C)C)C(OC(=O)Cn2c(-c3ccc(Cl)cc3)[n+](C)c3ccccc32)C1 (stereo not given)	Mdm2 MdmX PPI 100, Beta cell apopt 100 | Mdm2 MdmX conf 96 | Full FLuc ctr 52
COc1ccc(C2=Nn3c(nnc3-c3cc(C)[nH]n3)SC2)cc1	Mdm2 MdmX PPI 60 | Mdm2 MdmX conf 41 | Full FLuc ctr 100
CC(=O)c1cccc(Nc2nc(-c3ccccc3)cs2)c1	none
CC(C)c1ccc(N(CC(=O)NCCCN2CCOCC2)S(=O)(=O)c2ccccc2)cc1	none (no result: Calb FLC, SKKanGAS inh, T cruzi repl, CSC inhib, Beta cell apopt)
O=C1c2cccc3c([N+](=O)[O-])ccc(c23)C(=O)N1c1nccs1	Mdm2 MdmX PPI 92, CSC inhib 79 | Mdm2 MdmX conf 90 | Full FLuc ctr inactive
Cc1ccc(N=c2oc3cc(O)ccc3cc2C(N)=O)cc1	Mdm2 MdmX PPI 83.7, T cruzi repl 60.2 | Mdm2 MdmX conf 53.2 | Full FLuc ctr inactive
O=C(CCN1C(=O)c2ccccc2S1(=O)=O)NCc1ccccc1Cl	none (no result: CSC inhib, Beta cell apopt)
Cc1c(-c2ccccc2)cnc2c(C)cccc12	none
CNC(=S)NCc1ccc2[nH]c3c(c2c1)CCCC3	none
CCCCC(=O)NC(c1ccccc1Cl)c1ccc2cccnc2c1O (stereo not given)	SKKanGAS inh 69, Mdm2 MdmX PPI 80, CSC inhib 99, Beta cell apopt 106 | Mdm2 MdmX conf 90 | Full FLuc ctr inactive
c1ccc(-n2c(-c3cccs3)nc3nc4ccccc4nc32)cc1	none
Cc1cc(C)c2c(N)c(C(=O)c3ccc(Cl)cc3Cl)sc2n1	Mdm2 MdmX PPI 70 | Mdm2 MdmX conf 75 | Full FLuc ctr 60
COC(=O)c1sc(NC(=O)c2cc(-c3ccccc3)nc3ccccc23)c(C#N)c1C	Mdm2 MdmX PPI 95.5 | Mdm2 MdmX conf 91.7 | Full FLuc ctr inactive
CC[C@@H]1C=C(C(=O)O)[C@H](c2ccc(OC)c(OC)c2)N1S(=O)(=O)c1ccc(C)cc1	none (no result: Calb FLC, SKKanGAS inh, T cruzi repl, CSC inhib)
O=C(N/N=C/c1ccc([N+](=O)[O-])cc1)c1ccccc1OCc1ccccc1	none
O=C(Nc1nc2ccccc2[nH]1)c1ccccc1F	SKKanGAS inh 80, Mdm2 MdmX PPI 82, CSC inhib 124, Beta cell apopt 89 | Mdm2 MdmX conf 81 | Full FLuc ctr 38
COc1ccc(N(C(=O)c2cccnc2)S(=O)(=O)c2cc(OC)ccc2OC)cc1	none
O=c1[nH]cc(S(=O)(=O)NCc2ccccc2)c(=O)[nH]1	none
CC(C)c1ccc(CN(C)C(=O)c2ccc(S(=O)(=O)NCc3ccco3)cc2)cc1	none (no result: Calb FLC, SKKanGAS inh, T cruzi repl, CSC inhib, Beta cell apopt)
O=C(COc1ccccc1)Nc1nnc(-c2ccc(F)cc2)o1	none
CCOc1ccc(OCC(=O)OCC(=O)NNC(=O)c2ccc([N+](=O)[O-])cc2)cc1	none (no result: Calb FLC)
COc1ccc(-n2nc(C(=O)NCc3ccco3)c3c4ccccc4n(C)c3c2=O)cc1Cl	Mdm2 MdmX PPI 57.3 | Mdm2 MdmX conf inactive
COc1ccc(-c2cc(C#N)nc(Cl)n2)cc1	Mdm2 MdmX PPI 68.2 | Mdm2 MdmX conf inactive | Full FLuc ctr 38.2
O=C(COc1ccc2c(-c3ccccc3)cc(=O)oc2c1)NCc1ccccn1	none
CCc1ccc(NC(=O)CCn2c(=O)c3cccn3c3ccccc32)cc1	none
COc1cc(-c2ccc3oc(-c4cccc(C)c4)c(C#CC4(O)CCCCC4)c3c2)cc(OC)c1OC	Mdm2 MdmX PPI 55.8, CSC inhib 80.6 (no result: Calb FLC, SKKanGAS inh, T cruzi repl) | Mdm2 MdmX conf inactive
COc1ccc(NS(=O)(=O)c2cccc(C(=O)NNC(=O)c3ccccc3O)c2)cc1	Mdm2 MdmX PPI 52.8 | Mdm2 MdmX conf 55.5 | Full FLuc ctr 58.5
Nc1cccc2nc3ccccc3cc12	Mdm2 MdmX PPI 58 (no result: Calb FLC, CSC inhib, Beta cell apopt) | Mdm2 MdmX conf 78 | Full FLuc ctr inactive
Cc1ccc(S(=O)(=O)n2nc(C)cc2C)cc1	none
